The values below come from ChEMBL document CHEMBL4680371, “Design and Structure-Activity Relationship of a Potent Furin Inhibitor Derived from Influenza Hemagglutinin” (ACS Med Chem Lett, 2021).

The structures appear in SMILES notation. Where a SMILES comes first, the peptide text is derived from it. [ ]: non-standard residue; d: D form. Abu = CC[C@H](N)C(=O)O

In this assay the target is Furin (Homo sapiens, UniProt P09958). Kind of assay: Inhibition of recombinant soluble human furin using pyroGlu-Arg-Thr-Lys-Arg-methyl-coumaryl-7-amide as substrate measured after 1 hr. The method in brief: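 Soluble human recombinant furin was tested in a competitive kinetic assay. Ki is reported as the mean ± SD of at least two independent experiments.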
Chain of Furin (P09958 whole entry): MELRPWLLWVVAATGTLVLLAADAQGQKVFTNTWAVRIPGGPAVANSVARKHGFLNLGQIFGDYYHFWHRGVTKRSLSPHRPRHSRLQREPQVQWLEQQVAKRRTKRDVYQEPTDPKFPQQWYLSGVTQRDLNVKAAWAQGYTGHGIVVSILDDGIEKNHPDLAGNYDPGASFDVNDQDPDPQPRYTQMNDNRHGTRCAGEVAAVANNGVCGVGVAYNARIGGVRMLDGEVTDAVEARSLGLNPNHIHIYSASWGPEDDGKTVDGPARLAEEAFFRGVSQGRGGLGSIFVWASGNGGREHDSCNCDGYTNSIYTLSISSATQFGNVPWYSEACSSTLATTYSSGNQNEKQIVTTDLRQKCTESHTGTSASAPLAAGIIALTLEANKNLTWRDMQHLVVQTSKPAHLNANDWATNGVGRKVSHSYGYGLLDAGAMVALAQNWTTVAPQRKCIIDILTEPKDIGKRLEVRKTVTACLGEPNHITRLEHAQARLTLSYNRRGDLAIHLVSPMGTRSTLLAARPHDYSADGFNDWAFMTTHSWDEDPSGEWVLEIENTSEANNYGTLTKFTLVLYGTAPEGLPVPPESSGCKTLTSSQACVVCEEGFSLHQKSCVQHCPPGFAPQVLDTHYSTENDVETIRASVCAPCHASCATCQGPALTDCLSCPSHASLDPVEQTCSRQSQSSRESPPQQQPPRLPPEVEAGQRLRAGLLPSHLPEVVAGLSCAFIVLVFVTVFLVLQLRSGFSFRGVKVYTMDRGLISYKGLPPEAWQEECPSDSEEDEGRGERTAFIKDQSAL
What is called Ki is a dissociation constant, usually derived from enzyme kinetics or from competition with a known ligand. Take `CC(=O)N[C@@H](CCCNC(=N)N)C(=O)N[C@@H](C)C(=O)N[C@@H](CCCNC(=N)N)C(=O)N[C@@H](CCC(=O)O)C(=O)N[C@@H](CCCNC(=N)N)C(=O)N[C@@H](CCCCN)C(=O)N[C@@H](CCCCN)C(=O)N[C@@H](CCCNC(=N)N)C(=O)N[C@H](C(N)=O)[C@@H](C)O`: the Ki was found to be 55 nM.

For the compound `CC(=O)N[C@@H](C)C(=O)N[C@@H](Cc1c[nH]c2ccccc12)C(=O)N[C@@H](CCCNC(=N)N)C(=O)N[C@@H](CCCNC(=N)N)C(=O)N[C@@H](CCCNC(=N)N)C(=O)N[C@@H](CCCCN)C(=O)N[C@@H](CCCCN)C(=O)N[C@@H](CCCNC(=N)N)C(=O)N[C@H](C(N)=O)[C@@H](C)O` (Ac-AWRRRKKRT-NH2), the Ki is 30 nM.

Turning to `CC(=O)NCC(=O)N[C@@H](C)C(=O)N[C@@H](CCCNC(=N)N)C(=O)N[C@@H](CCCNC(=N)N)C(=O)N[C@@H](CCCNC(=N)N)C(=O)N[C@@H](CCCCN)C(=O)N[C@@H](CCCCN)C(=O)N[C@@H](CCCNC(=N)N)C(=O)N[C@H](C(N)=O)[C@@H](C)O`, the Ki was found to be 11 nM.

For `CC(=O)N1CCC[C@@H]1C(=O)N[C@@H](C)C(=O)N[C@@H](CCCNC(=N)N)C(=O)N[C@@H](CCCNC(=N)N)C(=O)N[C@@H](CCCNC(=N)N)C(=O)N[C@@H](CCCCN)C(=O)N[C@@H](CCCCN)C(=O)N[C@@H](CCCNC(=N)N)C(=O)N[C@H](C(N)=O)[C@@H](C)O`, the Ki is 13 nM.

As for `CC[C@H](C)[C@H](NC(=O)[C@H](CCCNC(=N)N)NC(=O)[C@H](C)NC(=O)[C@@H](NC(C)=O)[C@@H](C)O)C(=O)N[C@@H](CCCNC(=N)N)C(=O)N[C@@H](CCCCN)C(=O)N[C@@H](CCCCN)C(=O)N[C@@H](CCCNC(=N)N)C(=O)N[C@H](C(N)=O)[C@@H](C)O` (Ac-TARIRKKRT-NH2), the inhibitory constant (Ki) is 11 nM.

For `CC(=O)N[C@@H](CCCNC(=N)N)C(=O)N[C@@H](C)C(=O)N[C@@H](CCCNC(=N)N)C(=O)NCC(=O)N[C@@H](CCCNC(=N)N)C(=O)N[C@@H](CCCCN)C(=O)N[C@@H](CCCCN)C(=O)N[C@@H](CCCNC(=N)N)C(=O)N[C@H](C(N)=O)[C@@H](C)O`, the Ki is 36 nM.

On to `CC(=O)N[C@H](CO)C(=O)N[C@@H](C)C(=O)N[C@@H](CCCNC(=N)N)C(=O)N[C@@H](CCCNC(=N)N)C(=O)N[C@@H](CCCNC(=N)N)C(=O)N[C@@H](CCCCN)C(=O)N[C@@H](CCCCN)C(=O)N[C@@H](CCCNC(=N)N)C(=O)N[C@H](C(N)=O)[C@@H](C)O`, for which the Ki worked out at 11 nM.

Regarding `CSCC[C@H](NC(C)=O)C(=O)N[C@@H](C)C(=O)N[C@@H](CCCNC(=N)N)C(=O)N[C@@H](CCCNC(=N)N)C(=O)N[C@@H](CCCNC(=N)N)C(=O)N[C@@H](CCCCN)C(=O)N[C@@H](CCCCN)C(=O)N[C@@H](CCCNC(=N)N)C(=O)N[C@H](C(N)=O)[C@@H](C)O`, the Ki was 12 nM.

As to `CC(=O)N[C@@H](CCCNC(=N)N)C(=O)N[C@@H](C)C(=O)N[C@@H](CCCNC(=N)N)C(=O)N1CCC[C@H]1C(=O)N[C@@H](CCCNC(=N)N)C(=O)N[C@@H](CCCCN)C(=O)N[C@@H](CCCCN)C(=O)N[C@@H](CCCNC(=N)N)C(=O)N[C@H](C(N)=O)[C@@H](C)O`, the Ki came out at 8 nM.

Take `CC[C@H](C)[C@H](NC(=O)[C@H](C)NC(=O)[C@H](CCCNC(=N)N)NC(C)=O)C(=O)N[C@@H](CCCNC(=N)N)C(=O)N[C@@H](CCCNC(=N)N)C(=O)N[C@@H](CCCCN)C(=O)N[C@@H](CCCCN)C(=O)N[C@@H](CCCNC(=N)N)C(=O)N[C@H](C(N)=O)[C@@H](C)O`: the Ki amounted to 26 nM.

With `CC[C@H](NC(=O)[C@H](CCCNC(=N)N)NC(=O)[C@H](C)NC(=O)CNC(C)=O)C(=O)N[C@@H](CCCNC(=N)N)C(=O)N[C@@H](CCCCN)C(=O)N[C@@H](CCCCN)C(=O)N[C@@H](CCCNC(=N)N)C(=O)N[C@H](C(N)=O)[C@@H](C)O` (Ac-GAR[Abu]RKKRT-NH2), the Ki worked out at 10 nM.

For the compound `CC(=O)N[C@@H](CCCNC(=N)N)C(=O)NCC(=O)N[C@@H](CCCNC(=N)N)C(=O)N[C@@H](CCCNC(=N)N)C(=O)N[C@@H](CCCNC(=N)N)C(=O)N[C@@H](CCCCN)C(=O)N[C@@H](CCCCN)C(=O)N[C@@H](CCCNC(=N)N)C(=O)N[C@H](C(N)=O)[C@@H](C)O`, the Ki worked out at 17 nM.

Take `CC(=O)N[C@@H](CCCNC(=N)N)C(=O)N[C@@H](C)C(=O)N[C@@H](CCCNC(=N)N)C(=O)N[C@@H](Cc1c[nH]cn1)C(=O)N[C@@H](CCCNC(=N)N)C(=O)N[C@@H](CCCCN)C(=O)N[C@@H](CCCCN)C(=O)N[C@@H](CCCNC(=N)N)C(=O)N[C@H](C(N)=O)[C@@H](C)O`: the Ki amounted to 22 nM.

For the compound `CSCC[C@H](NC(=O)[C@H](CCCNC(=N)N)NC(=O)[C@H](C)NC(=O)[C@H](CCCNC(=N)N)NC(C)=O)C(=O)N[C@@H](CCCNC(=N)N)C(=O)N[C@@H](CCCCN)C(=O)N[C@@H](CCCCN)C(=O)N[C@@H](CCCNC(=N)N)C(=O)N[C@H](C(N)=O)[C@@H](C)O`, the Ki came out at 16 nM.

Turning to `CC[C@H](C)[C@H](NC(=O)[C@H](CCCNC(=N)N)NC(=O)[C@H](C)NC(=O)[C@H](CCC(N)=O)NC(C)=O)C(=O)N[C@@H](CCCNC(=N)N)C(=O)N[C@@H](CCCCN)C(=O)N[C@@H](CCCCN)C(=O)N[C@@H](CCCNC(=N)N)C(=O)N[C@H](C(N)=O)[C@@H](C)O` (Ac-QARIRKKRT-NH2), the Ki turned out to be 9 nM.

In the case of `CC[C@H](C)[C@@H](NC(=O)[C@H](CCCNC(=N)N)NC(=O)[C@H](C)NC(=O)[C@H](CCCNC(=N)N)NC(C)=O)C(=O)N[C@@H](CCCNC(=N)N)C(=O)N[C@@H](CCCCN)C(=O)N[C@@H](CCCCN)C(=O)N[C@@H](CCCNC(=N)N)C(=O)N[C@H](C(N)=O)[C@@H](C)O`, the Ki stood at 240 nM.

For the compound `CC(=O)N[C@@H](CCCNC(=N)N)C(=O)N[C@@H](C)C(=O)N[C@@H](CCCNC(=N)N)C(=O)N[C@H](C(=O)N[C@@H](CCCNC(=N)N)C(=O)N[C@@H](CCCCN)C(=O)N[C@@H](CCCCN)C(=O)N[C@@H](CCCNC(=N)N)C(=O)N[C@H](C(N)=O)[C@@H](C)O)[C@@H](C)O`, the Ki came to 8 nM.

On to `CC(=O)N[C@@H](CCCNC(=N)N)C(=O)N[C@@H](CCC(N)=O)C(=O)N[C@@H](CCCNC(=N)N)C(=O)N[C@@H](CCCNC(=N)N)C(=O)N[C@@H](CCCNC(=N)N)C(=O)N[C@@H](CCCCN)C(=O)N[C@@H](CCCCN)C(=O)N[C@@H](CCCNC(=N)N)C(=O)N[C@H](C(N)=O)[C@@H](C)O`, for which the Ki came to 19 nM.

On to `CC(=O)N[C@@H](CCCNC(=N)N)C(=O)N[C@@H](C)C(=O)N[C@@H](CC(=O)O)C(=O)N[C@@H](CCCNC(=N)N)C(=O)N[C@@H](CCCNC(=N)N)C(=O)N[C@@H](CCCCN)C(=O)N[C@@H](CCCCN)C(=O)N[C@@H](CCCNC(=N)N)C(=O)N[C@H](C(N)=O)[C@@H](C)O`, for which the Ki worked out at 270 nM.

Consider `CC(=O)N[C@@H](Cc1ccc(O)cc1)C(=O)N[C@@H](C)C(=O)N[C@@H](CCCNC(=N)N)C(=O)N[C@@H](CCCNC(=N)N)C(=O)N[C@@H](CCCNC(=N)N)C(=O)N[C@@H](CCCCN)C(=O)N[C@@H](CCCCN)C(=O)N[C@@H](CCCNC(=N)N)C(=O)N[C@H](C(N)=O)[C@@H](C)O`, for which the inhibition constant Ki was 18 nM.

For the compound `CC(=O)N[C@@H](CCCNC(=N)N)C(=O)N[C@@H](C)C(=O)N[C@@H](CCCNC(=N)N)C(=O)N[C@@H](CCC(N)=O)C(=O)N[C@@H](CCCNC(=N)N)C(=O)N[C@@H](CCCCN)C(=O)N[C@@H](CCCCN)C(=O)N[C@@H](CCCNC(=N)N)C(=O)N[C@H](C(N)=O)[C@@H](C)O`, the Ki amounted to 19 nM.
